According to ChEMBL document CHEMBL4052832, “Selective Inhibitors of Human Neuraminidase 3” (J Med Chem, 2018):
Values after ≈ are worked out from the molar mass of the structure shown. Active and inactive are the calls of the source. The rule behind the calls is not given here.

Key:
[1] = target: T1, Sialidase-3 (Homo sapiens, UniProt Q9UQ49); assay: Inhibition of human N-terminal MBP-fused NEU3 expressed in Escherichia coli using 4MU-NANA as substrate preincubated for 15 mins followed by substrate addition measured after 30 mins by fluorescence based assay
T1 sequence (Q9UQ49 whole entry): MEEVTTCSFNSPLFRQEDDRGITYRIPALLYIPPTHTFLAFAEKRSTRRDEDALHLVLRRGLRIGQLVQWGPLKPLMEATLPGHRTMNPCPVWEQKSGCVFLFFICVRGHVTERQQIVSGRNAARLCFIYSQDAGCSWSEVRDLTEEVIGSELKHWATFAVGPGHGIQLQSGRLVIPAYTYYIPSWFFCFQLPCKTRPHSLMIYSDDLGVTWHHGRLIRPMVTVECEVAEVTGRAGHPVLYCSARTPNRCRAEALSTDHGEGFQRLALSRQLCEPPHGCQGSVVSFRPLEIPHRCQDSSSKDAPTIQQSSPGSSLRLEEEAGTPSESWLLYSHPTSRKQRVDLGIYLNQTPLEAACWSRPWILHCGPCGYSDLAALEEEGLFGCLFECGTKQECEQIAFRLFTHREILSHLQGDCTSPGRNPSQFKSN

[2] = target: T2, Sialidase-4 (Homo sapiens, UniProt Q8WWR8); assay: Inhibition of human N-terminal MBP-fused NEU4 expressed in Escherichia coli using 4MU-NANA as substrate preincubated for 15 mins followed by substrate addition measured after 30 mins by fluorescence based assay
T2 sequence (Q8WWR8 whole entry): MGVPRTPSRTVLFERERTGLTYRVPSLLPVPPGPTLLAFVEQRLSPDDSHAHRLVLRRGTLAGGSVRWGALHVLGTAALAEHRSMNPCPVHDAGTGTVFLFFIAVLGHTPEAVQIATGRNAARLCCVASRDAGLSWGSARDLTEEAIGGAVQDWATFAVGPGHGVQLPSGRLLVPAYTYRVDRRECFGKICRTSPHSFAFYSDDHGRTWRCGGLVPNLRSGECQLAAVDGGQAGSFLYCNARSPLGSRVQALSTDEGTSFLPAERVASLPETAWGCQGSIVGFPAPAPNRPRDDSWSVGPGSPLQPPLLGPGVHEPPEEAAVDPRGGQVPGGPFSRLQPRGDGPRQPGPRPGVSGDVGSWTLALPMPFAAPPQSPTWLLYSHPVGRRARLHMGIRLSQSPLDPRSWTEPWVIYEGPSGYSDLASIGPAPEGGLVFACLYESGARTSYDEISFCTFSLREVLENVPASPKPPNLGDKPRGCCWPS

[3] = target: T3, Sialidase-1 (Homo sapiens, UniProt Q99519); assay: Inhibition of human CathA-IRES-6His-tagged NEU1 expressed in HEK293T cells using 4MU-NANA as substrate preincubated for 15 mins followed by substrate addition measured after 30 mins by fluorescence based assay; type: cell-based, HEK-293T
[4] = target: Sialidase NEU1/NEU4 (Mus musculus) (UniProt O35657+Q8BZL1); assay: Inhibition of NEU1/NEU4 in NEU3 knockout C57BL6 mouse brain homogenate up to 150 uM using 4MU-NANA as substrate after 30 mins relative to control
Outline: (§1)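 Brains from 12-week-old WT, neu1−/−, neu3−/− or neu3−/−neu4−/− mice, snap-frozen and homogenized in water; protein by Bradford. Acidic neuraminidase assayed at pH 4.6 using homogenate equal to 300 μg protein, inhibitor 0–150 μM and 200 μM 4MU-NANA, 37 °C for 30 min. Stopped with 0.4 M glycine pH 10.5. Activity relative to no-inhibitor, mean ± SD of 6–12 experiments.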

[5] = target: Sialidase-1 (Mus musculus) (UniProt O35657); assay: Inhibition of NEU1 in NEU3/NEU4 double knockout C57BL6 mouse brain homogenate up to 150 uM using 4MU-NANA as substrate after 30 mins; outline: as §1
[6] = target: T1, Sialidase-3; assay: Inhibition of human N-terminal MBP-fused NEU3 expressed in Escherichia coli using 4MU-NANA as substrate preincubated for 15 mins followed by substrate addition measured every minute for 30 mins by fluorescence based assay
[7] = Inhibition in C57BL6 mouse brain homogenate at 10 uM using 4MU-NANA as substrate after 30 mins relative to control
[8] = target: Sialidase-1 (Mus musculus) (UniProt O35657); assay: Inhibition of NEU1 in C57BL6 mouse brain homogenate using 4MU-NANA as substrate at 150 uM after 30 mins; outline: as §1
[9] = target: T4, Sialidase NEU3/NEU4 (Mus musculus) (UniProt Q9JMH7+Q8BZL1); assay: Inhibition of NEU3/NEU4 in NEU1 knockout C57BL6 mouse brain homogenate using 4MU-NANA as substrate after 30 mins; outline: as §1
T4 sequence (Q8BZL1 whole entry, looked up, the tested form may be a part): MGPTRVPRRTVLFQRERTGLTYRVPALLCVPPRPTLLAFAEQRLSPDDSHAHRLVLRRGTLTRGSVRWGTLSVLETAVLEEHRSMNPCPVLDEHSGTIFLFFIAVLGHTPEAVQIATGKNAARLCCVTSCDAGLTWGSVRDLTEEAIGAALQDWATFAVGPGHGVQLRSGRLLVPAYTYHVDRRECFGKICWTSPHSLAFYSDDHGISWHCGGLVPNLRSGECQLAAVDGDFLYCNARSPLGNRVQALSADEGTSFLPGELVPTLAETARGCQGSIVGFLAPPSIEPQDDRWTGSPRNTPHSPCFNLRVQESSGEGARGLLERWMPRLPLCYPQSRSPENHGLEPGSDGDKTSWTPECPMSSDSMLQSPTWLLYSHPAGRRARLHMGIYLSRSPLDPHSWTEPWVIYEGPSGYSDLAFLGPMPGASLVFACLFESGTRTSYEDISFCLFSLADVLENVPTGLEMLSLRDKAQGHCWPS
T4 sequence (Q9JMH7 whole entry, looked up, the tested form may be a part): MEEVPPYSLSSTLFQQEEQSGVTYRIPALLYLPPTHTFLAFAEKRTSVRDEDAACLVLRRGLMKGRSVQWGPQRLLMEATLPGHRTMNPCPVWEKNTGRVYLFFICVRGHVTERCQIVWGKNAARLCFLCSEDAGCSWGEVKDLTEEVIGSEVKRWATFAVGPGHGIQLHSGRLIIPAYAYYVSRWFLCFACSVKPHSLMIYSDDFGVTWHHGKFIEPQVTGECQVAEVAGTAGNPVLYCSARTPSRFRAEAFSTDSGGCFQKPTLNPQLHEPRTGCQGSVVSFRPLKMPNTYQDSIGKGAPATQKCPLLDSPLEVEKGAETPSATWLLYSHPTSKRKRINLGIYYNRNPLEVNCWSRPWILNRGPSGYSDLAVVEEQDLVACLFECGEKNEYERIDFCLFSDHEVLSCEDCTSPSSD

[10] = target: T2, Sialidase-4; assay: Inhibition of human N-terminal MBP-fused NEU4 expressed in Escherichia coli using GM3 as substrate preincubated for 15 mins followed by substrate addition measured after 30 mins by fluorescence based assay
[11] = target: T1, Sialidase-3; assay: Inhibition of human N-terminal MBP-fused NEU3 expressed in Escherichia coli using GM3 as substrate preincubated for 15 mins followed by substrate addition measured after 30 mins by fluorescence based assay
Outline: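 GM3 hydrolysis in 0.1 M sodium acetate pH 4.5. Serially diluted inhibitors preincubated with enzyme 15 min at 0 °C, then GM3 added to 500 μM for 30 min at 37 °C. Quenched with fresh 0.2 M sodium borate pH 10.2, then malononitrile added to form a fluorescent adduct with freed sialic acid; ex 357/em 434 nm.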

[12] = target: T2, Sialidase-4; assay: Inhibition of human N-terminal MBP-fused NEU4 expressed in Escherichia coli using 4MU-NANA as substrate preincubated for 15 mins followed by substrate addition measured every minute for 30 mins by fluorescence based assay
[13] = target: T3, Sialidase-1; assay: Inhibition of human CathA-IRES-6His-tagged NEU1 expressed in HEK293T cells using 4MU-NANA as substrate preincubated for 15 mins followed by substrate addition measured every minute for 30 mins by fluorescence based assay; type: cell-based; details: hek-293t
Outline: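 Ki determination. Enzyme preincubated with serially diluted inhibitor 15 min at 0 °C, then serial 4MU-NANA concentrations added.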

[14] = target: Sialidase-1 (Mus musculus) (UniProt O35657); assay: Inhibition of NEU1 in C57BL6 mouse brain homogenate assessed as residual activity at 50 uM using 4MU-NANA as substrate after 30 mins relative to control; outline: as §1
[15] = Kinetic solubility of compound in Tris-HCl buffer at pH 7.4 at 10 mM incubated in supersonic bath for 30 mins measured after 24 hrs by LC-MS analysis; type: physicochemical; details: for solubility kinetic at 24 h, 10000 µM: Tris-HCl buffer, pH 7.4, read-out: Kinetic_solubility
Outline: (§2)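 Kinetic solubility. 10 mM DMSO stock diluted 1:100 into 0.1 M Tris-HCl pH 7.4, Prisma HT buffer, or 0.9% NaCl in water (final 1% DMSO). Sonicated 30 min at 25 °C, equilibrated 24 h at 25 °C, filtered (0.2 μm), diluted in MeOH and analysed by LC-MS. Single measurements.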

[16] = Kinetic solubility of compound in 0.9% NaCl at 10 mM incubated in supersonic bath for 30 mins measured after 24 hrs by LC-MS analysis; type: physicochemical; details: read-out: Kinetic_solubility; outline: as §2
[17] = Kinetic solubility of compound in Prisma HT 6.5 buffer at pH 7.4 at 10 mM incubated in supersonic bath for 30 mins measured after 24 hrs by LC-MS analysis; type: physicochemical; details: pH 6.5, in the assay text read “at pH 6.5” for “at pH 7.4”, read-out: Kinetic_solubility; outline: as §2
[18] = Octanol-water partition coefficient, log D of compound at pH 7.4 at 10 uM after 2 hrs by LC-MS based shake flask analysis; type: physicochemical
Outline: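 Shake-flask log D at pH 7.4. Octanol and 0.1 M Tris-HCl pH 7.4, mutually saturated. Compound at 10 μM in buffer with 0.1% DMSO, at two octanol:buffer ratios, each in triplicate.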

[19] = target: T4, Sialidase NEU3/NEU4 (Mus musculus); assay: Inhibition of NEU3/NEU4 in NEU1 knockout C57BL6 mouse brain homogenate assessed as residual activity using 4MU-NANA as substrate after 30 mins relative to control; outline: as §1
[20] = target: Sialidase-1 (Mus musculus) (UniProt O35657); assay: Inhibition of NEU1 in C57BL6 mouse brain homogenate assessed as residual activity at 10 uM using 4MU-NANA as substrate after 30 mins relative to control; outline: as §1

CC(=O)N[C@H]1[C@H]([C@H](O)[C@H](O)Cn2cc(-c3ccc(C(=O)O)cc3)nn2)OC(C(=O)O)=C[C@@H]1NC(=N)N
IC50 [1]: 0.61 µM
IC50 [2]: 24 µM
IC50 [3]: > 500 µM

CC(=O)N[C@H]1[C@H]([C@H](O)[C@H](O)Cn2cc(-c3ccc(-c4ccccc4)cc3)nn2)OC(C(=O)O)=C[C@@H]1O
inhibition [4]: 20%
inhibition [5]: inactive
Ki [6]: 0.28 µM
IC50 [1]: 0.7 µM
inhibition [7]: < 70%
inhibition [8]: inactive
inhibition [9]: Active
IC50 [10]: 3.7 µM
IC50 [11]: 12 µM
Ki [12]: 0.26 µM
IC50 [2]: 0.52 µM
IC50 [3]: > 500 µM
Ki [13]: Not Active
Activity [14]: 60%

CC(=O)N[C@H]1[C@H]([C@H](O)[C@H](O)Cn2cc(-c3ccc(C(=O)O)cc3)nn2)OC(C(=O)O)=C[C@@H]1NC(=O)NCCC(=O)O
IC50 [1]: > 500 µM
IC50 [3]: > 500 µM

CCOC(=O)C1=C[C@H](O)[C@@H](NC(C)=O)[C@H]([C@H](O)[C@H](O)Cn2cc(-c3ccc(-c4ccccc4)cc3)nn2)O1
solubility kinetic at 24 h, 10000 µM [15]: 13.8 µg/mL (≈ 26.4 µM)
solubility kinetic at 24 h, 10000 µM [16]: 3.7 µg/mL (≈ 7.08 µM)
solubility kinetic at 24 h, 10000 µM [17]: 3.2 µg/mL (≈ 6.12 µM)
logD at 2 h, 10 µM [18]: 3.4

CC(=O)N[C@H]1[C@H]([C@H](O)[C@H](O)CO)OC(C(=O)O)=C[C@@H]1O [NEU5AC2EN]
Ki [13]: Not Active
logD at 2 h, 10 µM [18]: < -1.5

CC(=O)N[C@H]1[C@H]([C@H](O)[C@H](O)Cn2cc(-c3ccc(C(=O)O)cc3)nn2)OC(C(=O)O)=C[C@@H]1O
IC50 [1]: 1.1 µM
IC50 [2]: 3 µM
IC50 [3]: 240 µM

CC(=O)N[C@H]1[C@H]([C@H](O)[C@H](O)Cn2cc(-c3ccc(Oc4ccccc4)cc3)nn2)OC(C(=O)O)=C[C@@H]1O
IC50 [3]: > 500 µM

CC(=O)N[C@H]1[C@H]([C@H](O)[C@H](O)Cn2cc(-c3ccc(C(=O)O)cc3)nn2)OC(C(=O)O)=C[C@@H]1N
IC50 [1]: > 500 µM
IC50 [2]: > 500 µM
IC50 [3]: > 500 µM

COC(=O)C1=C[C@H](O)[C@@H](NC(C)=O)[C@H]([C@H](O)[C@H](O)Cn2cc(-c3ccc(-c4ccccc4)cc3)nn2)O1
Kinetic_solubility ([15]; buffer, pH 7.4, 10000 µM): 1.5 µg/mL
solubility kinetic at 24 h, 10000 µM [16]: > 1 µg/mL
solubility kinetic at 24 h, 10000 µM [17]: > 1 µg/mL
logD at 2 h, 10 µM [18]: 2.3

CC(=O)N[C@H]1[C@H]([C@H](O)[C@H](O)Cn2cc(-c3ccc(CO)cc3)nn2)OC(C(=O)O)=C[C@@H]1O
logD at 2 h, 10 µM [18]: < -1.5

CC(=O)N[C@H]1[C@H]([C@H](O)[C@H](O)Cn2cc(-c3ccc(-c4ccccc4)cc3)nn2)OC(C(=O)O)=C[C@@H]1NC(=N)N
Activity [19]: 60%
inhibition [5]: inactive
Ki [6]: 0.32 µM
IC50 [1]: 0.58 µM
Activity [20]: 85%
IC50 [11]: 3.8 µM
IC50 [3]: > 500 µM
Ki [13]: Not Active
logD at 2 h, 10 µM [18]: 1.2

CCCCC(=O)NC[C@@H](O)[C@@H](O)[C@@H]1OC(C(=O)O)=C[C@H](O)[C@H]1NC(C)=O
IC50 [2]: 220 µM
logD at 2 h, 10 µM [18]: -1

CCCOC(=O)C1=C[C@H](O)[C@@H](NC(C)=O)[C@H]([C@H](O)[C@H](O)Cn2cc(-c3ccc(-c4ccccc4)cc3)nn2)O1
solubility kinetic at 24 h, 10000 µM [15]: 2.8 µg/mL (≈ 5.22 µM)
solubility kinetic at 24 h, 10000 µM [16]: 2.4 µg/mL (≈ 4.47 µM)
solubility kinetic at 24 h, 10000 µM [17]: 1.7 µg/mL (≈ 3.17 µM)

CC(=O)N[C@H]1[C@H]([C@H](O)[C@H](O)Cn2cc(-c3ccc(C(=O)O)cc3)nn2)OC(C(=O)O)=C[C@@H]1N=[N+]=[N-]
IC50 [3]: > 500 µM

CC(=O)N[C@H]1[C@H]([C@H](O)[C@H](O)CO)OC(C(=O)O)=C[C@@H]1NC(=N)N [ZANAMIVIR]
IC50 [3]: > 500 µM
Ki [13]: Not Active
